# Published values from different studies.
# Protocols differ between the studies behind these lines.
Compound,target or system,assay,system,conditions,measurement,value
O=C(O)CCCCCCCCCCCCCCCc1ccccc1,Leishmania infantum,parasite growth,mouse Splenocyte,"72 h, intracellular, amastigote",IC50,3 to 6 µM
OC[C@H]1O[C@@H](n2cnc3c(NC4CCCC4)ncnc32)[C@H](O)[C@@H]1O,,MES seizures,rat,intraperitoneal,ED50,6.7 mg/kg
CC1=NN(CNC(=O)c2ccccc2)C(=O)C1=NNn1c(-c2ccccc2)nc2ccccc2c1=O,Vibrio cholerae,"microbial growth, broth dilution",,24 h,MIC,51.9 µM
COc1ccc(OS(=O)(=O)NC(=O)CCCCc2ccccc2)cc1,Bacillus anthracis,microbial growth,STERNE34F2,,MIC,200 µg/mL
CC1=NN(CNc2ccc(O)cc2)C(=O)C1=NNn1c(-c2ccccc2)nc2ccccc2c1=O,Vibrio cholerae,"microbial growth, broth dilution",,24 h,MIC,107 µM
CCCCCCCCCCCCCCCC(=O)CP(=O)(O)O,Bacillus anthracis,microbial growth,STERNE34F2,,MIC,1.56 µg/mL
CN[C@H](CC(C)C)C(=O)N[C@H]1C(=O)N[C@@H](CC(N)=O)C(=O)N[C@H]2C(=O)N[C@H]3C(=O)N[C@H](C(=O)N[C@H](C(=O)O)c4cc(O)cc(O)c4-c4cc3ccc4O)[C@H](O)c3ccc(c(Cl)c3)Oc3cc2cc(c3O[C@@H]2O[C@H](CO)[C@@H](O)[C@H](O)[C@H]2O[C@H]2C[C@](C)(N)[C@H](O)[C@H](C)O2)Oc2ccc(cc2Cl)[C@H]1O,Streptococcus pyogenes,microbial growth,,,MIC,0.25 µg/mL
CC(C)[C@H](N)C(=O)OCCCCCn1cnc2nc(NCc3ccc(Cl)c(Cl)c3)[nH]c(=O)c21,Bifidobacterium,"microbial growth, agar dilution",,48 h,MIC,32 µg/mL
CCOC(=O)Nc1ccc(NCc2ccc(F)cc2)cc1N,,MES seizures,rat,oral,ED50,12.1 mg/kg
CC1=NN(CNc2ccccn2)C(=O)C1=NNn1c(-c2ccccc2)nc2ccccc2c1=O,Vibrio cholerae,"microbial growth, broth dilution",,24 h,MIC,55.2 µM
CCCCCCCCCCCCCCCC(=O)NP(=O)(O)O,Bacillus anthracis,microbial growth,STERNE34F2,,MIC,> 200 µg/mL
O=C1NN=C(N=Cc2ccccc2O)C1=NNn1c(-c2ccccc2)nc2ccccc2c1=O,Vibrio cholerae,"microbial growth, broth dilution",,24 h,MIC,55.4 µM
CCCCCCCCCCCCCCCC(=O)NS(=O)(=O)Oc1ccc(OC)cc1,Bacillus anthracis,microbial growth,STERNE34F2,,MIC,3.12 µg/mL
CN[C@@H]1[C@H](O)[C@H](NC)[C@H]2O[C@@]3(O)C(=O)C[C@@H](C)O[C@H]3O[C@@H]2[C@H]1O,Bacillus anthracis,microbial growth,STERNE34F2,,MIC,25 µg/mL
CCCCCCCCCCCC(=O)CP(=O)(O)O,Bacillus anthracis,microbial growth,STERNE34F2,,MIC,50 µg/mL
O=C(O)c1cn(C2CC2)c2cc(N3CCNCC3)c(F)cc2c1=O,Bacillus anthracis,microbial growth,34F2,,MIC,0.781 µM
CCCCCCCCCCCC(=O)NP(=O)(O)O,Bacillus anthracis,microbial growth,STERNE34F2,,MIC,> 200 µg/mL
CC[C@H]1OC(=O)[C@H](C)[C@@H](O[C@H]2C[C@@](C)(OC)[C@@H](O)[C@H](C)O2)[C@H](C)[C@@H](O[C@@H]2O[C@H](C)C[C@H](N(C)C)[C@H]2O)[C@](C)(O)C[C@@H](C)C(=O)[C@H](C)[C@@H](O)[C@]1(C)O,Bacillus anthracis,microbial growth,34F2,,MIC,3.13 µM
